Source: ChEMBL document CHEMBL3286372, “Design, synthesis and structure-activity relationship of novel semi-synthetic flavonoids as antiproliferative agents” (2014)

Experiments:
SR = experiment: Growth inhibition of human SR cells at 10 uM after 48 hrs by sulforhodamine B assay relative to control; type: functional; conditions: read-out: GI
How it was run: (§1)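 NCI-60 primary screen at a single 10 µM dose. Continuous 48 h exposure, with growth or viability estimated by sulforhodamine B protein staining. Reported as percent growth inhibition of treated cells relative to untreated growth.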

MDA-MB-435 = experiment: Growth inhibition of human MDA-MB-435 cells at 10 uM after 48 hrs by sulforhodamine B assay relative to control; type: functional; conditions: MDA-MB-435, 48 h, read-out: GI
How it was run: (§2)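 NCI-60 primary screen at a single dose of 10 µM with 48 h continuous exposure. Growth or viability read by sulforhodamine B protein staining and expressed as percent growth inhibition versus untreated cells.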

HCT-116 = experiment: Growth inhibition of human HCT116 cells at 10 uM after 48 hrs by sulforhodamine B assay relative to control; type: functional; conditions: HCT-116, 48 h, read-out: GI; how it was run: as §2
KM12 = experiment: Growth inhibition of human KM12 cells at 10 uM after 48 hrs by sulforhodamine B assay relative to control; type: functional; conditions: KM12, 48 h, read-out: GI; how it was run: as §2
[1] = Growth inhibition of human MOLT4 cells at 10 uM after 48 hrs by sulforhodamine B assay relative to control; type: functional; conditions: MOLT-4, 48 h, read-out: GI; how it was run: as §1
MCF7 = experiment: Growth inhibition of human MCF7 cells at 10 uM after 48 hrs by sulforhodamine B assay relative to control; type: functional; conditions: MCF7, 48 h, read-out: GI; how it was run: as §2
RPMI-8226 = experiment: Growth inhibition of human RPMI8226 cells at 10 uM after 48 hrs by sulforhodamine B assay relative to control; type: functional; conditions: RPMI-8226, 48 h, read-out: GI; how it was run: as §1
[2] = Growth inhibition of human NCI-ADR-RES cells at 10 uM after 48 hrs by sulforhodamine B assay relative to control; type: functional; conditions: read-out: GI; how it was run: as §1
HL-60(TB) [3] = experiment: Growth inhibition of human HL-60(TB) cells after 48 hrs by coulter counting analysis; type: functional; conditions: HL-60, 48 h
How it was run: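 Five-dose screen (0.01-100 µM, DMSO-solubilized, under 1% DMSO final), cells in RPMI 1640 + 10% FBS at 6×10^4 cells/ml, duplicate wells, 37 °C, 5% CO2, 48 h. Cells then diluted tenfold in saline and counted by Coulter counter with dilution correction. Controls held buffer/saline/DMSO at matching dilutions. GI50 derived from log concentration-percent growth inhibition curves.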

[4] = Growth inhibition of human PC549 cells after 48 hrs by coulter counting analysis; type: functional
How it was run: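 Five-dose NCI-60 follow-up, 0.01–100 µM, made from DMSO stock in buffered saline (final DMSO <1%), in duplicate wells. Cells in RPMI 1640 with 10% FBS at 6×10^4 cells/ml, 37 °C, 5% CO2, 48 h. Cells diluted tenfold in saline, Coulter-counted and corrected for dilution. GI50, TGI and LC50 taken from log concentration–percent growth curves.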

NCI-H522 = experiment: Growth inhibition of human NCI-H522 cells at 10 uM after 48 hrs by sulforhodamine B assay relative to control; type: functional; conditions: NCI-H522, 48 h, read-out: GI; how it was run: as §1
[5] = Growth inhibition of human LOXIMVI cells at 10 uM after 48 hrs by sulforhodamine B assay relative to control; type: functional; conditions: LOX IMVI, read-out: GI; how it was run: as §2
[6] = Growth inhibition of human OVCAR3 cells at 10 uM after 48 hrs by sulforhodamine B assay relative to control; type: functional; conditions: OVCAR-3, 48 h, read-out: GI; how it was run: as §1
ACHN = experiment: Growth inhibition of human ACHN cells at 10 uM after 48 hrs by sulforhodamine B assay relative to control; type: functional; conditions: read-out: GI; how it was run: as §2
Ehrlich = experiment: Antitumor activity against mouse EAC cells allografted in BALB mouse assessed as tumor growth inhibition at 6 mg/kg, ip for 5 days relative to control; type: functional; conditions: 120 h, route intraperitoneal, read-out: TGI
How it was run: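 Female BALB mice; Ehrlich ascites carcinoma cells, 2×10^5 cells/mouse in 0.2 ml saline, injected s.c. into the left hind leg and grown 2 wk. Daily i.p. saline (control), 3 or 6 mg/kg for 5 days. Caliper size V = 0.4×a(b)^2, taken just before the first dose and 24 h after the last. Mean ± SEM, n = 6; ANOVA with Tukey-Kramer.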

U-251 = experiment: Growth inhibition of human U251 cells at 10 uM after 48 hrs by sulforhodamine B assay relative to control; type: functional; conditions: U-251, 48 h, read-out: GI
How it was run: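 NCI-60 primary single-dose screen at 10 µM with continuous 48 h exposure. Cell viability/growth read by sulforhodamine B protein staining. Reported as percent growth inhibition relative to untreated cells.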

[7] = Growth inhibition of human […] cells after 48 hrs by coulter counting analysis; type: functional
How it was run: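 NCI five-dose screen at 0.01-100 µM, diluted from DMSO stocks in buffered saline (final DMSO <1%). Cells at 6×10^4 cells/ml in RPMI 1640 with 10% FBS, in duplicate wells, at 37 °C under 5% CO2 for 48 h. Cells diluted tenfold in saline and Coulter-counted. GI50, TGI and LC50 taken from log concentration-growth inhibition curves.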

NCI-H23 = experiment: Growth inhibition of human NCI-H23 cells at 10 uM after 48 hrs by sulforhodamine B assay relative to control; type: functional; conditions: NCI-H23, 48 h, read-out: GI; how it was run: as §1
IGROV-1 = experiment: Growth inhibition of human IGROV1 cells at 10 uM after 48 hrs by sulforhodamine B assay relative to control; type: functional; conditions: IGROV-1, 48 h, read-out: GI; how it was run: as §2
HL-60(TB) [8] = experiment: Growth inhibition of human HL-60(TB) cells at 10 uM after 48 hrs by sulforhodamine B assay relative to control; type: functional; conditions: HL-60, 48 h, read-out: GI
How it was run: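 Single-dose primary screen at 10 µM across the NCI 60 panel, 48 h continuous exposure. Growth estimated by sulforhodamine B protein staining and reported as percentage growth inhibition relative to untreated control.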

PC-3 = experiment: Growth inhibition of human PC3 cells at 10 uM after 48 hrs by sulforhodamine B assay relative to control; type: functional; conditions: PC-3, 48 h, read-out: GI; how it was run: as §1
Mus musculus = experiment: Decrease in cyclin D1 level in tumor of BALB mouse allografted with mouse EAC cells at 6 mg/kg, ip for 5 days competitive ELISA relative to control; type: functional, Ehrlich; design: scale not given: the % may be the effect or the level left; conditions: route intraperitoneal
How it was run: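 Mice bearing s.c. Ehrlich tumours (2×10^5 EAC cells, grown 2 wk) were given daily i.p. saline, 3 or 6 mg/kg for 5 days. Tumours were excised, washed in cold saline and blotted, and a 10% homogenate was made in phosphate buffered saline. Cyclin D1 was measured by competitive ELISA with samples in duplicate. Mean ± SEM, n = 6.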

NCI-H460 = experiment: Growth inhibition of human NCI-H460 cells at 10 uM after 48 hrs by sulforhodamine B assay relative to control; type: functional; conditions: NCI-H460, 48 h, read-out: GI; how it was run: as §1
CAKI-1 = experiment: Growth inhibition of human CAKI-1 cells at 10 uM after 48 hrs by sulforhodamine B assay relative to control; type: functional; conditions: CAKI-1, 48 h, read-out: GI; how it was run: as §2
[9] = Growth inhibition of human HOP92 cells at 10 uM after 48 hrs by sulforhodamine B assay relative to control; type: functional; conditions: HOP-92, 48 h, read-out: GI; how it was run: as §2

## COc1c(C(=O)/C=C/c2ccccc2)c(O)cc2occc12
SR
  inhibition of growth at 10 µM: 72%
MDA-MB-435
  inhibition of growth at 10 µM: 68%
HCT-116
  inhibition of growth at 10 µM: 68%
KM12
  inhibition of growth at 10 µM: 64%
[1]
  inhibition of growth at 10 µM: 89%
MCF7
  inhibition of growth at 10 µM: 76%
RPMI-8226
  inhibition of growth at 10 µM: 86%
[2]
  inhibition of growth at 10 µM: 68%

## COc1c2ccoc2c(/C=C/C=O)c2oc(-c3ccccc3)cc(=O)c12
HL-60(TB) [3]
  GI50: 2330 nM

## COc1c2occc2c(OC)c2c(=O)c(CN3CCOCC3)c(/C=C/c3ccc(N(C)C)cc3)oc12
[4]
  GI50: 2870 nM
HCT-116
  inhibition of growth at 10 µM: 82%
NCI-H522
  inhibition of growth at 10 µM: 84%
[5]
  inhibition of growth at 10 µM: 65%
[6]
  inhibition of growth at 10 µM: 88%
ACHN
  inhibition of growth at 10 µM: 89%
Ehrlich
  inhibition in vivo at 6 mg/kg: 57.1%
KM12
  inhibition of growth at 10 µM: 73%
[1]
  inhibition of growth at 10 µM: 88%
U-251
  inhibition of growth at 10 µM: 69%
RPMI-8226
  inhibition of growth at 10 µM: 80%
HL-60(TB) [3]
  GI50: 1550 nM
  LC50: 9.7 µM
[7]
  GI50: 1680 nM
[2]
  inhibition of growth at 10 µM: 87%
NCI-H23
  inhibition of growth at 10 µM: 80%
IGROV-1
  inhibition of growth at 10 µM: 78%
HL-60(TB) [8]
  inhibition of growth at 10 µM: 64%
PC-3
  inhibition of growth at 10 µM: 87%
Mus musculus
  Activity: 59.1%

## COc1ccccc1/C=C/C(=O)c1c(O)cc2occc2c1OC
SR
  inhibition of growth at 10 µM: 62%
MDA-MB-435
  inhibition of growth at 10 µM: 74%
NCI-H460
  inhibition of growth at 10 µM: 61%
HCT-116
  inhibition of growth at 10 µM: 66%
KM12
  inhibition of growth at 10 µM: 63%
[1]
  inhibition of growth at 10 µM: 66%
MCF7
  inhibition of growth at 10 µM: 60%
RPMI-8226
  inhibition of growth at 10 µM: 86%

## C=CCc1c2c(c(OC)c3ccoc13)C(=O)/C(=C/c1ccccc1OC)O2
NCI-H460
  inhibition of growth at 10 µM: 69%
HCT-116
  inhibition of growth at 10 µM: 79%
[5]
  inhibition of growth at 10 µM: 62%
MCF7
  inhibition of growth at 10 µM: 67%
RPMI-8226
  inhibition of growth at 10 µM: 71%
CAKI-1
  inhibition of growth at 10 µM: 62%
[2]
  inhibition of growth at 10 µM: 65%
NCI-H23
  inhibition of growth at 10 µM: 80%

## COc1ccc(-c2cc(=O)c3c(OC)c4ccoc4c(/C=C/C=O)c3o2)cc1
HL-60(TB) [3]
  GI50: 2720 nM

## COc1c2occc2c(OC)c2c(=O)c(CN3CCOCC3)c(/C=C/c3ccc(Cl)cc3)oc12
NCI-H460
  inhibition of growth at 10 µM: 88%
[9]
  inhibition of growth at 10 µM: 95%
[6]
  inhibition of growth at 10 µM: 68%
ACHN
  inhibition of growth at 10 µM: 66%
[1]
  inhibition of growth at 10 µM: 93%
RPMI-8226
  inhibition of growth at 10 µM: 60%
CAKI-1
  inhibition of growth at 10 µM: 61%
HL-60(TB) [8]
  inhibition of growth at 10 µM: 60%
PC-3
  inhibition of growth at 10 µM: 72%

## COc1c(C(=O)/C=C/c2ccc(Cl)cc2)c(O)c(Br)c2occc12
[4]
  GI50: 2540 nM
HL-60(TB) [3]
  GI50: 1720 nM
[7]
  GI50: 3120 nM
